Source: ChEMBL document CHEMBL3593158, “Dirchromones: Cytotoxic Organic Sulfur Compounds Isolated from Dirca palustris” (J Nat Prod, 2015)
In brackets after ≈: the same amount, converted by molar mass. Activity calls are given as the source filed them. The rule behind the calls is not given here.

Legend:
[1] = Cytotoxicity against human DLD1 cells assessed as inhibition of cell growth incubated for 48 hrs by Hoechst assay; format: functional, cell-based; details: DLD-1, 48 h
How it was run: (§1)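 Cells from ATCC, grown in MEM with Earle's salts, 10% fetal calf serum, vitamins, sodium pyruvate, nonessential amino acids and penicillin/streptomycin at 37 °C in humidified 5% CO2. 5 × 10^3 exponentially growing cells per well adhered for 16 h, then were exposed 48 h to increasing concentrations in medium (final DMSO 0.5% v/v). Hoechst staining read-out; IC50 is the concentration inhibiting growth by 50%.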

A549 [2] = experiment: Cytotoxicity against human A549 cells assessed as inhibition of cell growth incubated for 48 hrs by Hoechst assay; format: functional, cell-based; details: A549, 48 h; how it was run: as §1
[3] = Cytotoxicity against human WS1 cells assessed as inhibition of cell growth incubated for 48 hrs by Hoechst assay; format: cell-based; details: WS1, 48 h; how it was run: as §1
Candida albicans = experiment: Antifungal activity against Candida albicans incubated for 24 hrs by microdilution method; format: functional, organism-based
How it was run: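 Yeast tested by modified microdilution at 2 × 10^3 C. albicans per well in Sabouraud dextrose. Compounds were dissolved in DMSO, diluted in Sabouraud dextrose and added at increasing concentrations (final DMSO 0.1% v/v). Plates incubated 24 h at 37 °C.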

Escherichia coli = experiment: Antibacterial activity against Escherichia coli ATCC 25922 incubated for 24 hrs by microdilution method; format: functional, organism-based
How it was run: (§2)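 Modified microdilution in nutrient broth with exponentially growing bacteria per well: E. coli at 5 × 10^3, S. aureus at 3.5 × 10^4. Increasing compound concentrations were dissolved in DMSO and diluted in broth (final DMSO 0.1% v/v). Plates incubated 24 h at 37 °C.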

Staphylococcus aureus = experiment: Antibacterial activity against Staphylococcus aureus ATCC 25923 incubated for 24 hrs by microdilution method; format: functional; how it was run: as §2
DLD-1 = experiment: Selectivity index, ratio of IC50 for human WS1 cells to IC50 for human DLD1 cells; format: functional
A549 [4] = experiment: Selectivity index, ratio of IC50 for human A549 cells to IC50 for human DLD1 cells; format: functional

| Compound | IC50 [1] | IC50 (A549 [2]) | IC50 [3] | Activity (Candida albicans) | Activity (Escherichia coli) | MIC90 (Staphylococcus aureus; ATCC 25923, 24 h) | Ratio IC50 (DLD-1) | Ratio IC50 (A549 [4]) | MIC90 (Staphylococcus aureus) |
| --- | --- | --- | --- | --- | --- | --- | --- | --- | --- |
| COc1cc([C@@H]2c3cc4c(cc3[C@@H](O[C@@H]3O[C@@H]5CO[C@@H](C)O[C@H]5[C@H](O)[C@H]3O)[C@H]3COC(=O)[C@H]23)OCO4)cc(OC)c1O [ETOPOSIDE] | 3.3 µM | 0.48 µM | > 10 µM |  |  |  |  |  |  |
| C[S+]([O-])/C=C/c1cc(=O)c2cc(O)ccc2o1 (stereo not drawn) | > 10 µM | > 10 µM | > 10 µM | inactive | inactive | 7.8 µg/mL (≈ 31.2 µM) |  |  |  |
| COc1ccc2oc(/C=C/[S+](C)[O-])cc(=O)c2c1 (stereo not drawn) | 1.1 µM | 9 µM | 6 µM | inactive | inactive | 4.1 µg/mL (≈ 15.5 µM) | 5 | 8.2 |  |
| COc1cc2oc(/C=C/[S+](C)[O-])cc(=O)c2cc1O (stereo not drawn) | > 10 µM | > 10 µM | > 10 µM | inactive | inactive | 14 µg/mL (≈ 49.9 µM) |  |  |  |
| C[S+]([O-])/C=C/c1cc(=O)c2ccccc2o1 (stereo not drawn) | 1 µM | 10 µM | 9 µM | inactive | inactive | 3.7 µg/mL (≈ 15.8 µM) | 9 | 10 |  |
| COc1cc2oc(/C=C/[S+](C)[O-])cc(=O)c2cc1OC (stereo not drawn) | 4.2 µM | > 10 µM | > 10 µM | inactive | inactive | 18.4 µg/mL (≈ 62.5 µM) |  |  |  |
| COc1ccc2c(=O)cc(/C=C/[S+](C)[O-])oc2c1OC (stereo not drawn) | 3.3 µM | > 10 µM | > 10 µM | inactive | inactive | 18.4 µg/mL (≈ 62.5 µM) |  |  |  |
| GENTAMICIN |  |  |  |  |  |  |  |  | 0.04 µg/mL |
| COc1ccc2c(=O)cc(/C=C/[S+](C)[O-])oc2c1 (stereo not drawn) | 1.8 µM | 10.5 µM | 9 µM | inactive | inactive | 8.3 µg/mL (≈ 31.4 µM) | 5 | 5.8 |  |
| COc1ccc2c(=O)cc(/C=C/[S+](C)[O-])oc2c1O (stereo not drawn) | > 10 µM | > 10 µM | > 10 µM | inactive | inactive | 14 µg/mL (≈ 49.9 µM) |  |  |  |
